{
  "source": "ChEMBL document CHEMBL1275259",
  "about": "“In vitro antituberculosis activities of ACH-702, a novel isothiazoloquinolone, against quinolone-susceptible and quinolone-resistant isolates” (Antimicrob Agents Chemother, 2010)",
  "key": {"[1]": {"test_system": "Mycobacterium tuberculosis", "experiment": "Antimicrobial activity against pansusceptible Mycobacterium tuberculosis isolate 4", "format": "functional", "in_short": "(§1)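 Broth microdilution MIC in modified 7H10 broth (pH 6.6). Drugs dissolved in DMSO at 1 mg/ml, then serially diluted. Isolates grown 5 to 10 days at 37°C on a rotary shaker, diluted to 100 Klett units and frozen. Final inoculum about 6 × 10^4 CFU/ml (range 1.2 × 10^4 to 2.6 × 10^5). Duplicate wells, sealed, read after about 21 days at 37°C in ambient air.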"}, "[2]": {"biological_target": "DNA gyrase subunit A (Mycobacterium tuberculosis, UniProt P9WG47)", "sequence (P9WG47 whole entry)": "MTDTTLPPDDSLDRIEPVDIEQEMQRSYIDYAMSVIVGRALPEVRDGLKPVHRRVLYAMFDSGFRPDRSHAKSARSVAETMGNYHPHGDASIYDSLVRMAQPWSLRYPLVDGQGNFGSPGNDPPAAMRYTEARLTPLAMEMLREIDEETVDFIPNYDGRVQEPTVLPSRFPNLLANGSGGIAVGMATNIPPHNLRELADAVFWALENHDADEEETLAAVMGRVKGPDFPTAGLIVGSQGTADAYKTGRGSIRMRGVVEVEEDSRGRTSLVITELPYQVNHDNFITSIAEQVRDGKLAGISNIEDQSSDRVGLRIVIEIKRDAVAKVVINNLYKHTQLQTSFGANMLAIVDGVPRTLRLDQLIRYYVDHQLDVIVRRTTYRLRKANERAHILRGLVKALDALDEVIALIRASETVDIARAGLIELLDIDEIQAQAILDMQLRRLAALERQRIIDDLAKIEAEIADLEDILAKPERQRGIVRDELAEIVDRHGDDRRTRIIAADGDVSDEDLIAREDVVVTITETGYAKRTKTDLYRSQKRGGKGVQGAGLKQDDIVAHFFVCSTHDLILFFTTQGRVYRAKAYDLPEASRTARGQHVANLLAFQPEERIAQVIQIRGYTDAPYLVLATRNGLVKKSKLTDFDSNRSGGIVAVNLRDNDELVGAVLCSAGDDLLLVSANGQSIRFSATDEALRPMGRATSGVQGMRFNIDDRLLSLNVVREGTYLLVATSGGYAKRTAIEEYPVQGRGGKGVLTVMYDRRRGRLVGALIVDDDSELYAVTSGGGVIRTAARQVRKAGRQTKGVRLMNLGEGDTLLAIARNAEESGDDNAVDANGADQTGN", "experiment": "Inhibition of DNA supercoiling activity of wild type Mycobacterium tuberculosis DNA gyrase A", "in_short": "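Gyrase reconstituted from wild-type GyrA plus wild-type GyrB at a 2:3 molar ratio. Supercoiling assay follows ATP-dependent conversion of relaxed pBR322 DNA to the supercoiled form. Supercoiled product quantified by ethidium bromide fluorescence after agarose gel electrophoresis.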"}, "[3]": {"test_system": "Mycobacterium tuberculosis", "experiment": "Antimicrobial activity against pansusceptible Mycobacterium tuberculosis isolate 3", "format": "functional", "in_short": "as §1"}, "[4]": {"test_system": "Mycobacterium tuberculosis", "experiment": "Antimicrobial activity against pansusceptible Mycobacterium tuberculosis isolate 14", "format": "functional", "in_short": "as §1"}, "[5]": {"test_system": "Mycobacterium tuberculosis", "experiment": "Antimicrobial activity against pansusceptible Mycobacterium tuberculosis isolate 5", "format": "functional", "in_short": "as §1"}, "[6]": {"test_system": "Mycobacterium tuberculosis", "experiment": "Antimicrobial activity against pansusceptible Mycobacterium tuberculosis isolate 1", "format": "functional", "in_short": "as §1"}, "[7]": {"test_system": "Mycobacterium tuberculosis", "experiment": "Antimicrobial activity against pansusceptible Mycobacterium tuberculosis isolate 6", "format": "functional", "in_short": "as §1"}, "[8]": {"test_system": "Mycobacterium tuberculosis", "experiment": "Antimicrobial activity against Mycobacterium tuberculosis isolate 13 isolated from Beijing", "format": "functional", "in_short": "as §1"}, "[9]": {"test_system": "Mycobacterium tuberculosis", "experiment": "Antimicrobial activity against pansusceptible Mycobacterium tuberculosis isolate 7", "format": "functional", "in_short": "as §1"}, "[10]": {"test_system": "Mycobacterium tuberculosis", "experiment": "Antimicrobial activity against pansusceptible Mycobacterium tuberculosis isolate 2", "format": "functional", "in_short": "as §1"}},
  "data": [
    {"smiles": "COc1c(N2CC[C@@H](C(C)(C)N)C2)c(F)cc2c(=O)c3c(=O)[nH]sc3n(C3CC3)c12", "values": [
      {"measurement": "MIC", "setting": "[1]", "result": 0.06, "unit": "µg/mL"},
      {"measurement": "IC50", "setting": "[2]", "result": 2.9, "unit": "µM"},
      {"measurement": "MIC", "setting": "[3]", "result": 0.06, "unit": "µg/mL"},
      {"measurement": "MIC", "setting": "[4]", "result": 0.06, "unit": "µg/mL"},
      {"measurement": "MIC", "setting": "[5]", "result": 0.06, "unit": "µg/mL"},
      {"measurement": "MIC", "setting": "[6]", "result": 0.06, "unit": "µg/mL"},
      {"measurement": "MIC", "setting": "[7]", "result": 0.03, "unit": "µg/mL"},
      {"measurement": "MIC", "setting": "[8]", "result": 0.06, "unit": "µg/mL"},
      {"measurement": "MIC", "setting": "[9]", "result": 0.06, "unit": "µg/mL"},
      {"measurement": "MIC", "setting": "[10]", "result": 0.03, "unit": "µg/mL"}
    ]},
    {"smiles": "COc1c(N2CCNC(C)C2)c(F)cc2c(=O)c(C(=O)O)cn(C3CC3)c12", "note": "(centres undefined) [GATIFLOXACIN]", "values": [
      {"measurement": "IC50", "setting": "[2]", "result": 9.4, "unit": "µM"}
    ]},
    {"smiles": "NNC(=O)c1ccncc1", "note": "[ISONIAZID]", "values": [
      {"measurement": "MIC", "setting": "[1]", "result": 0.06, "unit": "µg/mL"},
      {"measurement": "MIC", "setting": "[3]", "result": 0.06, "unit": "µg/mL"},
      {"measurement": "MIC", "setting": "[4]", "result": 0.06, "unit": "µg/mL"},
      {"measurement": "MIC", "setting": "[5]", "result": 0.125, "unit": "µg/mL"},
      {"measurement": "MIC", "setting": "[6]", "result": 0.03, "unit": "µg/mL"},
      {"measurement": "MIC", "setting": "[7]", "result": 0.06, "unit": "µg/mL"},
      {"measurement": "MIC", "setting": "[8]", "result": 0.125, "unit": "µg/mL"},
      {"measurement": "MIC", "setting": "[9]", "result": 0.06, "unit": "µg/mL"},
      {"measurement": "MIC", "setting": "[10]", "result": 0.06, "unit": "µg/mL"}
    ]},
    {"smiles": "C[C@H]1COc2c(N3CCN(C)CC3)c(F)cc3c(=O)c(C(=O)O)cn1c23", "note": "[LEVOFLOXACIN]", "values": [
      {"measurement": "IC50", "setting": "[2]", "result": 52, "unit": "µM"}
    ]},
    {"smiles": "COc1c(N2C[C@@H]3CCCN[C@@H]3C2)c(F)cc2c(=O)c(C(=O)O)cn(C3CC3)c12", "note": "[MOXIFLOXACIN]", "values": [
      {"measurement": "MIC", "setting": "[1]", "result": 0.06, "unit": "µg/mL"},
      {"measurement": "MIC", "setting": "[3]", "result": 0.03, "unit": "µg/mL"},
      {"measurement": "MIC", "setting": "[4]", "result": 0.03, "unit": "µg/mL"},
      {"measurement": "MIC", "setting": "[5]", "result": 0.06, "unit": "µg/mL"},
      {"measurement": "MIC", "setting": "[6]", "result": 0.03, "unit": "µg/mL"},
      {"measurement": "MIC", "setting": "[7]", "result": 0.03, "unit": "µg/mL"},
      {"measurement": "MIC", "setting": "[8]", "result": 0.03, "unit": "µg/mL"},
      {"measurement": "MIC", "setting": "[9]", "result": 0.06, "unit": "µg/mL"},
      {"measurement": "MIC", "setting": "[10]", "result": 0.03, "unit": "µg/mL"}
    ]},
    {"smiles": "CO[C@H]1/C=C/O[C@@]2(C)Oc3c(C)c(O)c4c(O)c(c(/C=N/N5CCN(C)CC5)c(O)c4c3C2=O)NC(=O)/C(C)=C\\C=C\\[C@H](C)[C@H](O)[C@@H](C)[C@@H](O)[C@@H](C)[C@H](OC(C)=O)[C@@H]1C", "note": "[RIFAMPIN]", "values": [
      {"measurement": "MIC", "setting": "[1]", "result": 0.008, "unit": "µg/mL"},
      {"measurement": "MIC", "setting": "[3]", "result": 0.004, "unit": "µg/mL"},
      {"measurement": "MIC", "setting": "[4]", "result": 0.002, "unit": "µg/mL"},
      {"measurement": "MIC", "setting": "[5]", "result": 0.015, "unit": "µg/mL"},
      {"measurement": "MIC", "setting": "[6]", "result": 0.004, "unit": "µg/mL"},
      {"measurement": "MIC", "setting": "[7]", "result": 0.008, "unit": "µg/mL"},
      {"measurement": "MIC", "setting": "[8]", "result": 0.002, "unit": "µg/mL"},
      {"measurement": "MIC", "setting": "[9]", "result": 0.004, "unit": "µg/mL"},
      {"measurement": "MIC", "setting": "[10]", "result": "≤ 0.001", "unit": "µg/mL"}
    ]}
  ]
}
